Assay results pooled from the literature.
Protocols differ between the studies behind these lines.
Organism: Severe acute respiratory syndrome coronavirus 2

CC(=O)OC[C@H]1O[C@@H](Sc2nc(N)c(C(=O)Nc3ccc(Cl)cc3)c(=S)[nH]2)[C@H](OC(C)=O)[C@@H](OC(C)=O)[C@@H]1OC(C)=O  IC50 (viral replication; Vero C1008; 72 h): 77.4 µM
CN(C)CCC=C1c2ccccc2CCc2ccccc21  IC50 (viral replication; inhibitor; A549-ACE2): 0.871 µM
CCCCCCCCCC(=O)N[C@@H](Cc1c[nH]c2ccccc12)C(=O)N[C@H](CC(N)=O)C(=O)N[C@@H](CC(=O)O)C(=O)N[C@@H]1C(=O)NCC(=O)N[C@@H](CCCN)C(=O)N[C@@H](CC(=O)O)C(=O)N[C@H](C)C(=O)N[C@@H](CC(=O)O)C(=O)NCC(=O)N[C@H](CO)C(=O)N[C@@H]([C@H](C)CC(=O)O)C(=O)N[C@@H](CC(=O)c2ccccc2N)C(=O)O[C@@H]1C  IC50 (viral replication; inhibitor; Vero; 24 h): > 0.4 µg/mL
CC(C)[N+]1(C)[C@@H]2CC[C@H]1C[C@@H](OC(=O)C(CO)c1ccccc1)C2 (stereo partly drawn)  IC50 (viral replication; inhibitor; Huh-7): 0.056 µM
CC(C)c1nc(CN(C)C(=O)N[C@H](C(=O)N[C@@H](Cc2ccccc2)C[C@H](O)[C@H](Cc2ccccc2)NC(=O)OCc2cncs2)C(C)C)cs1  IC50 (viral replication; inhibitor; Vero C1008): 11.7 to 19.9 µM
Fc1ccc([C@@H]2CCNC[C@H]2COc2ccc3c(c2)OCO3)cc1  IC50 (viral replication; Vero C1008): 3.55 µM
CCCCCOc1ccc(-c2ccc(-c3ccc(C(=O)N[C@H]4C[C@@H](O)[C@@H](O)NC(=O)[C@@H]5[C@@H](O)[C@@H](C)CN5C(=O)[C@H]([C@@H](C)O)NC(=O)[C@H]([C@H](O)[C@@H](O)c5ccc(O)cc5)NC(=O)[C@@H]5C[C@@H](O)CN5C(=O)[C@H]([C@@H](C)O)NC4=O)cc3)cc2)cc1  IC50 (viral replication; inhibitor; Vero; 24 h): 5.4 µg/mL
CCN(CC)CCNC(=O)c1cc(Cl)c(N)cc1OC  IC50 (viral replication; inhibitor; Huh-7): 0.468 µM
COc1c(O)cc2oc(-c3ccccc3)cc(=O)c2c1O  IC50 (viral replication; inhibitor; Vero C1008): 15.1 µM
CCCCc1oc2ccc(NS(C)(=O)=O)cc2c1C(=O)c1ccc(OCCCN(CCCC)CCCC)cc1  IC50 (viral replication; inhibitor; Calu-3; 40 h): 2.95 µM
CC[C@H](C)C[C@H](C)CCCCCCCCC(=O)N[C@H]1C[C@@H](O)[C@@H](NCCN)NC(=O)[C@@H]2[C@@H](O)CCN2C(=O)[C@H]([C@H](O)CCN)NC(=O)[C@H]([C@H](O)[C@@H](O)c2ccc(O)cc2)NC(=O)[C@@H]2C[C@@H](O)CN2C(=O)[C@H]([C@@H](C)O)NC1=O  IC50 (viral replication; inhibitor; Vero; 24 h): > 200 µg/mL
C=C[C@@H]1C[C@]1(NC(=O)[C@@H]1C[C@@H](Oc2ncc(OC)c3ccc(Cl)cc23)CN1C(=O)[C@@H](NC(=O)OC(C)(C)C)C(C)(C)C)C(=O)NS(=O)(=O)C1CC1  IC50 (viral replication; HEK-293T): 48.4 µM
O=C1CCC(N2C(=O)c3ccccc3C2=O)C(=O)N1 (stereo not drawn)  IC50 (viral replication; inhibitor; Huh-7): > 2 µM
CC[C@H](C)[C@H]1C(=O)N2CCC[C@H]2C(=O)O[C@H](C(C)(C)C)C[C@@H](C)C[C@H](O)[C@H](C)C2=N[C@@H](CCC(=O)N[C@@H](Cc3ccc(OC)cc3)C(=O)N(C)[C@@H](C)C(=O)N1C)CS2  IC50 (viral replication; inhibitor; Vero C1008): 0.17 µM
CCSc1ccc2c(c1)N(CCCN1CCN(C)CC1)c1ccccc1S2  IC50 (viral replication; inhibitor; Vero C1008): 7.09 µM
CCN(C)C(=O)Oc1cccc([C@H](C)N(C)C)c1  IC50 (viral replication; inhibitor; Huh-7): > 2 µM
CCCCc1oc2ccc(NS(C)(=O)=O)cc2c1C(=O)c1ccc(OCCCN(CCCC)CCCC)cc1  IC50 (viral replication; inhibitor; Vero C1008): 1.5 µM
CC(C)(C)CC(C)(C)c1ccc(O)c(Cc2ccc(Cl)cc2Cl)c1  IC50 (viral replication; inhibitor; Calu-3; 40 h): 3.26 µM
Nc1nc(S[C@@H]2O[C@H](CO)[C@H](O)[C@H](O)[C@H]2O)[nH]c(=S)c1C(=O)Nc1ccc(Cl)cc1  IC50 (viral replication; Vero C1008; 72 h): 15.4 µM
COc1cccc2c1C(=O)c1c(O)c3c(c(O)c1C2=O)C[C@@](O)(C(C)=O)C[C@@H]3O[C@H]1C[C@H](N)[C@H](O)[C@H](C)O1  IC50 (viral replication; inhibitor; Calu-3; 40 h): 1.23 µM
CCCC(CCC)C(=O)O  IC50 (viral replication; inhibitor; Huh-7): > 2 µM
COc1ccc2c(O[C@@H]3C[C@H]4C(=O)N[C@]5(C(=O)NS(=O)(=O)C6CC6)C[C@H]5/C=C\CCCCN(C)C(=O)[C@@H]4C3)cc(-c3nc(C(C)C)cs3)nc2c1C  IC50 (viral replication; HEK-293T): 2.3 µM
CCN(CC)CCOc1ccc(C(O)(Cc2ccc(Cl)cc2)c2ccc(C)cc2)cc1 (stereo not drawn)  IC50 (viral replication; inhibitor; Vero C1008): 4.68 µM
COc1ccc2c(c1)[C@]13CCCC[C@@H]1[C@H](C2)N(C)CC3  IC50 (viral replication; inhibitor; A549-ACE2): 4.17 µM
NC(=O)c1nc(F)c[nH]c1=O  IC50 (viral replication; inhibitor; Vero C1008): > 100 µM
O=C1NCN(c2ccccc2)C12CCN(CCCC(c1ccc(F)cc1)c1ccc(F)cc1)CC2  IC50 (viral replication; inhibitor; Vero C1008): 3.16 µM
CC(C)(C)[C@@H]1NC(=O)O[C@@H]2CCC[C@H]2OC/C=C/C(F)(F)c2nc3ccccc3nc2O[C@@H]2C[C@@H](C(=O)N[C@]3(C(=O)NS(=O)(=O)C4(C)CC4)C[C@H]3C(F)F)N(C2)C1=O  IC50 (viral replication; HEK-293T): > 50 µM
Clc1ccc(C(Cn2ccnc2)OCc2ccsc2Cl)c(Cl)c1 (stereo not drawn)  IC50 (viral replication; inhibitor; Calu-3; 40 h): 2.43 µM
CCN(CC)CCOc1ccc2c(c1)C(=O)c1cc(OCCN(CC)CC)ccc1-2  IC50 (viral replication; inhibitor; Vero; 24 h): 79.2 µM
Cc1ccc(NC(=O)c2c(N)nc(S[C@@H]3O[C@H](CO)[C@@H](O)[C@H](O)[C@H]3O)[nH]c2=S)cc1  IC50 (viral replication; Vero C1008; 72 h): 73.7 µM
C[C@H](Nc1nc(N2CCNCC2)nc2ccccc12)c1ccccc1  IC50 (cytopathic effect; Vero C1008; 72 h): 10 µM
Nc1nc(S)[nH]c(=S)c1C(=O)Nc1ccc(Cl)cc1  IC50 (viral replication; Vero C1008; 72 h): 289 µM
CC(Nc1nc(N2CCNCC2)nc2ccccc12)c1ccccc1N (stereo not drawn)  IC50 (viral entry; inhibitor; pseudovirus): 35.5 µM
O=C(Nc1ccc([N+](=O)[O-])cc1Cl)c1cc(Cl)ccc1O  IC50 (viral replication; inhibitor; Huh-7): 0.142 µM
COc1c(C)c2c(c(O)c1C/C=C(\C)CCC(=O)OCCN1CCOCC1)C(=O)OC2  IC50 (viral replication; inhibitor; Calu-3; 40 h): 2.15 µM
COc1cc(Nc2c(C#N)cnc3cc(OCCCN4CCN(C)CC4)c(OC)cc23)c(Cl)cc1Cl  IC50 (viral replication; inhibitor; Huh-7): 0.02 µM
COc1ccc([C@@H]2Sc3ccccc3N(CCN(C)C)C(=O)[C@@H]2OC(C)=O)cc1  IC50 (viral replication; inhibitor; Vero C1008): > 45 µM
CC(=O)OC[C@H]1O[C@@H](Sc2nc(N)c(C(=O)Nc3ccccc3)c(=S)[nH]2)[C@H](OC(C)=O)[C@@H](OC(C)=O)[C@@H]1OC(C)=O  IC50 (viral replication; Vero C1008; 72 h): 126 µM
COc1ccc(CN2CCN(Cc3ccccc3)CC2)cc1  IC50 (viral replication; Vero C1008): 1.58 µM
CCOP(=O)(OCC)N1C/C(=C\c2ccc(F)cc2)C(=O)C2(C1)C(c1ccc(F)cc1)CN(C)C21C(=O)Nc2ccc(Cl)cc21 (stereo not drawn)  IC50 (viral replication; inhibitor; Vero C1008; 72 h): 13.5 µM
CC(C)(C)[C@]1(O)CCN2C[C@H]3c4ccccc4CCc4cccc(c43)[C@@H]2C1  IC50 (viral replication; Vero C1008): 6.17 µM
COC(=O)c1ccc2c(c1)NC(=O)/C2=C(\Nc1ccc(N(C)C(=O)CN2CCN(C)CC2)cc1)c1ccccc1  IC50 (viral replication; inhibitor; Huh-7): > 2 µM
COc1cc2c(cc1OC)CN(CCc1ccc(NC(=O)c3cccc4c(=O)c5cccc(OC)c5[nH]c34)cc1)CC2  IC50 (viral replication; Vero C1008): 0.575 µM
CC(C)C(=O)OCC(=O)[C@@]12O[C@H](C3CCCCC3)O[C@@H]1C[C@H]1[C@@H]3CCC4=CC(=O)C=C[C@]4(C)[C@H]3[C@@H](O)C[C@@]12C  IC50 (viral replication; VeroE6/TMPRSS2): 8 µM
CC(CN1c2ccccc2Sc2ccccc21)N(C)C (stereo not drawn)  IC50 (viral replication; inhibitor; A549-ACE2): 0.575 µM
CC(CN1c2ccccc2Sc2ccccc21)N(C)C (stereo not drawn)  IC50 (viral replication; inhibitor; Vero C1008): 9.21 µM
Nc1nc(S[C@@H]2O[C@H](CO)[C@@H](O)[C@H](O)[C@H]2O)[nH]c(=S)c1C(=O)Nc1ccccc1  IC50 (viral replication; Vero C1008; 72 h): 47.8 µM
CCN(CC)CCOc1ccc(C(O)(Cc2ccc(Cl)cc2)c2ccc(C)cc2)cc1 (stereo not drawn)  IC50 (viral replication; inhibitor; A549-ACE2): 0.363 µM
